Holding throughout (format): functional
One experiment concerns Staphylococcus aureus. Put plainly: Antibacterial activity against Staphylococcus aureus ATCC 6538 after 24 hrs by broth microdilution assay. Put shortly:
(§1)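 Broth microdilution in Triptone, in duplicate, per NCCLS. Samples dissolved in DMSO, then diluted in Triptone; final concentrations 2 to 0.0078 mg/mL for the pure compound and 16 to 0.031 mg/mL for extracts. Inoculum 10^5 CFU/mL. Incubation 24 h at 37 °C, read visually from below. MIC taken as the lowest concentration inhibiting growth. Controls: growth without sample, and DMSO blank.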
In general terms: Broth dilution looks for growth in wells or tubes with falling amounts of substance.

Experiment [1] relates to Staphylococcus epidermidis. Nature of the experiment: Antibacterial activity against Staphylococcus epidermidis ATCC 12228 after 24 hrs by broth microdilution assay. In outline:
as §1

A further experiment has as its system Bacillus spizizenii. Put plainly: Antibacterial activity against Bacillus subtilis subsp. […] after 24 hrs by broth microdilution assay. Put shortly: (§2)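 ATCC strain in 96-well broth microdilution, run in duplicate following NCCLS guidance. Samples were dissolved in DMSO, then diluted in Triptone as serial dilutions: final 16 to 0.031 mg/mL for extracts, 2 to 0.0078 mg/mL for the pure compound. Inoculum suspension was 10^5 CFU/mL. Growth-control and DMSO blank wells were included. Plates were incubated 24 h at 37 °C. MIC is the lowest concentration inhibiting visible growth.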

The test system of the next experiment is Escherichia coli. Put plainly: Antibacterial activity against Escherichia coli ATCC 8739 after 24 hrs by broth microdilution assay. Put shortly:
as §1

The next experiment deals with Pseudomonas aeruginosa. Nature of the experiment: Antibacterial activity against Pseudomonas aeruginosa ATCC 9027 after 24 hrs by broth microdilution assay. In outline:
as §1

Experiment [2] can be described thus: Antioxidant activity assessed as DPPH reducing activity. In outline:
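DPPH radical (0.025 g/L in MeOH, prepared daily) mixed with sample in MeOH, maximum concentration 200 µg/mL; vehicle control. Absorbance read at 515 nm after 10 min. Remaining DPPH calculated from a calibration curve. α-Tocopherol served as positive control. Run in triplicate; EC50 obtained by the Litchfield and Wilcoxon method.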
(In general: DPPH is a stable violet radical that fades when it is reduced.)

Another experiment relates to Aspergillus niger. Nature of the experiment: Antifungal activity against Aspergillus niger ATCC 16404 after 24 hrs by broth microdilution assay. To be noted: ATCC 16404, 24 h. In outline: as §1
For the next experiment, the system named is Candida albicans. Nature of the experiment: Antifungal activity against Candida albicans ATCC 10231 after 24 hrs by broth microdilution assay. Put shortly: as §2

Converted amounts (≈) assume the structure as drawn.

As to GENTAMICIN, the MIC – broadly, the lowest concentration that inhibits growth of the organism – against Staphylococcus aureus worked out at 1 µg/mL; in experiment [1] it was 1 µg/mL; in the experiment with Bacillus spizizenii, 1 µg/mL; with Escherichia coli, 4 µg/mL; in the experiment on Pseudomonas aeruginosa, 4 µg/mL.

Turning to `Cc1c(C)c2c(c(C)c1O)CC[C@@](C)(CCC[C@H](C)CCC[C@H](C)CCCC(C)C)O2` [ALPHA-TOCOPHEROL], the EC50 (usually the concentration at which the effect is half-maximal) in experiment [2] was 10.1 µg/mL (≈ 23.4 µM).

On to `O=C(/C=C/c1ccc(O)c(O)c1)O[C@H](Cc1ccc(O)c(O)c1)C(=O)O` [ROSMARINIC ACID], for which the concentration giving a half-maximal response (EC50) in experiment [2] worked out at 3.1 µg/mL (≈ 8.6 µM). Moreover, the MIC against Staphylococcus aureus (ATCC 6538, 24 h) is 120 µg/mL (≈ 333 µM); in experiment [1] (ATCC 12228, 24 h), 120 µg/mL (≈ 333 µM); against Aspergillus niger it was greater than 2000 µg/mL; against Candida albicans (ATCC 10231, 24 h), greater than 2000 µg/mL; in the experiment on Escherichia coli (ATCC 8739, 24 h), greater than 2000 µg/mL; in the experiment on Pseudomonas aeruginosa (ATCC 9027, 24 h) it was greater than 2000 µg/mL. The MBC (commonly the lowest tested concentration that kills the bacteria rather than only halting them) against Staphylococcus aureus (ATCC 6538, 48 h, in the assay text read “48 hrs” for “24 hrs”) was found to be 120 µg/mL (≈ 333 µM); in experiment [1] (ATCC 12228, 48 h, in the assay text read “48 hrs” for “24 hrs”), 120 µg/mL (≈ 333 µM); against Bacillus spizizenii (ATCC 6633, 24 h, in the assay text read “ATCC 6633” for “ATCC 9027”), 120 µg/mL (≈ 333 µM).

With NYSTATIN, the MIC with Candida albicans stood at 1 µg/mL.

Source of the values: ChEMBL document CHEMBL1141355, “Triterpene, antioxidant, and antimicrobial compounds from Melissa officinalis” (J Nat Prod, 2007).
